# Measured values collected from several papers.
# Compare with care: the assays were run in different laboratories.
# Target: Serine/threonine-protein kinase PAK 1 (PAK1, Homo sapiens, UniProt Q13153)
Compound,assay,setting,measurement,value
CC(C)(O)[C@H]1CC[C@H](Nc2ccc3ncc(-c4cccc(C(F)(F)F)c4)n3n2)CC1,"enzyme activity, inhibitor",1 µM,remaining activity,92.7%
O=S(=O)(Nc1cc(Sc2ncn[nH]2)c(O)c2ccccc12)c1ccc(-c2ccccc2)cc1,"enzyme activity, inhibitor",1 µM,remaining activity,≥ 75%
O=C1Nc2ccc(Cl)cc2C1=Cc1cc(Cl)c(O)c(Cl)c1,cell-free assay,0.5 µM,remaining signal,97.2%
COc1ccc2c(c1)O[C@H](c1ccc(OC)c(OC)c1)C[C@@H]2NC(=O)C1(c2ccc3c(c2)OC(F)(F)O3)CC1,"cell-free assay, competition with immobilised ligand",1 µM,remaining binding,100%
Cc1ccc(C(=O)Nc2ccc(CN3CCN(C)CC3)c(C(F)(F)F)c2)cc1C#Cc1cnc2cccnn12,"enzyme activity, inhibitor",23.5 nM,remaining activity,100%
Nc1cnc(N2CCc3cc(S(=O)(=O)Nc4c(F)cc(Cl)cc4F)cc(N4CCCC4=O)c32)nc1,"cell-free assay, competition with immobilised ligand",1 µM,remaining binding,89%
CC(C)(C)c1nc(-c2cccc(NS(=O)(=O)c3c(F)cccc3F)c2F)c(-c2ccnc(N)n2)s1,"enzyme activity, inhibitor, radiometric",1 µM,remaining activity,91%
Cc1cc(NC(=O)c2cccc3cc(-c4cccc5[nH]nc(N)c45)ccc23)ccc1F,"enzyme activity, inhibitor",0.1 µM,activity vs control,94%
CN(C)C1CCN(CC#Cc2nn(C3CCCC3)c3nc(NCc4ccccc4)ncc23)C1 (stereo not shown),"enzyme activity, inhibitor, FRET",1 µM,inhibition,4%
Cc1ccc(Nc2nccc(N(C)c3ccc4c(C)n(C)nc4c3)n2)cc1S(N)(=O)=O,"cell-free assay, inhibitor",0.5 µM,remaining signal,89.1%
CCc1ccccc1C(=O)Nc1n[nH]c2c(C)c(F)c(C3C(C#N)=C(C)N(C)C(C)=C3C#N)cc12,"cell-free assay, competition with immobilised ligand",1 µM,remaining binding,82%
COc1cc2ncnc(Nc3ccc(Oc4ccccc4)c(C)c3C)c2cc1OC,"enzyme activity, inhibitor",1 µM,inhibition,5%
Cc1c(NC(=O)c2cc(C(N)=O)nc3cc(F)ccc23)c(C(F)(F)F)nn1Cc1ccc(C(C)(C)C)cc1,"cell-free assay, competition with immobilised ligand",1 µM,remaining binding,98%
O=C1NC(=O)c2cc(Nc3ccc(F)cc3)c(Nc3ccc(F)cc3)cc21,cell-free assay,0.5 µM,remaining signal,95.5%
CS(=O)(=O)Nc1cccc(-c2csc(NC(=O)CSc3nc4nccnc4c(=O)n3CCc3ccccc3)n2)c1,"enzyme activity, inhibitor",10 µM,inhibition,-2%
O=C1CCc2cc(Nc3cc(OC4CCOCC4)c([N+](=O)[O-])cc3Cl)ccc2N1,"cell-free assay, competition with immobilised ligand",1 µM,remaining binding,88%
O=C(Nc1cnn(-c2csc(C(=O)NC3COC3)c2)c1)Nc1c(F)cccc1Cl,"enzyme activity, inhibitor",5 µM,remaining activity,81.2%
CS(=O)(=O)NCC[C@H](NC(=O)c1cncc2c1cnn2-c1ccc(F)cc1)c1ccnc(S(C)(=O)=O)c1,"cell-free assay, competition with immobilised ligand",1 µM,remaining binding,88%
Nc1ncnc2occ(-c3ccc(NC(=O)Nc4cc(C(F)(F)F)ccc4F)cc3)c12,"cell-free assay, inhibitor",20 µM,remaining signal,41%
